This passage reports inhibition results from ChEMBL document CHEMBL2069237, “3-Hydroxy-3-methylglutaryl flavonol glycosides from Oxytropis falcata” (2012).

Each structure is given as a SMILES string.

The test system of the test is RAW264.7. Briefly: Antiinflammatory activity in mouse RAW264.7 cells assessed as inhibition of lipopolysaccharide-induced nitric oxide production at 50 uM pre-incubated for 4 hrs before LPS challenge for 24 hrs by Griess assay. It counts as functional. In short, it runs like this: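 RAW 264.7 murine macrophages grown in DMEM with 10% FBS, 2 mmol/L L-glutamine, penicillin/streptomycin, 37 °C, 5% CO2. Cells (5 × 10^5/mL) preincubated 8 h, given compound at 10 or 50 μM for 4 h, then LPS (final 1 μg/mL) for 24 h. Nitrite in supernatant measured by Griess reagent, absorbance 570 nm, against sodium nitrite standard; expressed as % inhibition.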
Take `C[C@@H]1O[C@@H](OC[C@H]2O[C@@H](Oc3c(-c4ccc(O)cc4)oc4cc(O[C@@H]5O[C@@H](C)[C@H](O)[C@@H](O)[C@H]5O)cc(O)c4c3=O)[C@H](O)[C@@H](O)[C@@H]2O)[C@H](O)[C@H](O)[C@H]1O`: the inhibition at 50 µM was under 5%.
Next, `C[C@@H]1O[C@@H](OC[C@H]2O[C@@H](Oc3c(-c4ccc(O)cc4)oc4cc(O)cc(O)c4c3=O)[C@H](O)[C@@H](O)[C@H]2O)[C@H](O)[C@H](O)[C@H]1O`: under 5%.
Take `O=C(/C=C/c1ccccc1)c1ccc(O)cc1O` [2',4'-DIHYDROXYCHALCONE]: the inhibition at 50 µM worked out at 40.1%.
`CC1O[C@@H](OC[C@H]2O[C@@H](Oc3c(-c4ccc(O)cc4)oc4cc(O)cc(O)c4c3=O)C(O[C@@H]3O[C@H](C)[C@H](O)C(O)C3O)C(O)[C@H]2O)C(O)[C@@H](O)[C@H]1O` (stereo partly specified) [MAURITIANIN]: the inhibition at 50 µM was under 5%.
The figure for `COc1cc(O)c2c(=O)c(O[C@@H]3O[C@H](COC(=O)C[C@@](C)(O)CC(=O)O)[C@H](O)[C@H](O)[C@H]3O[C@@H]3O[C@@H](C)[C@H](O)[C@@H](O)[C@H]3O)c(-c3ccc(O)cc3)oc2c1` [OXYTROFLAVOSIDE A] is under 5%.
Next, `COc1cc(O)c2c(=O)c(O[C@@H]3O[C@H](CO)[C@H](O)[C@H](OC(=O)C[C@@](C)(O)CC(=O)O)[C@H]3O[C@@H]3O[C@@H](C)[C@H](O)[C@@H](O)[C@H]3O)c(-c3ccc(O)cc3)oc2c1` [OXYTROFLAVOSIDE B]: under 5%; `COc1cc(O)c2c(=O)c(O[C@@H]3O[C@H](CO)[C@H](OC(=O)C[C@@](C)(O)CC(=O)O)[C@H](O)[C@H]3O[C@@H]3O[C@@H](C)[C@H](O)[C@@H](O)[C@H]3O)c(-c3ccc(O)cc3)oc2c1` [OXYTROFLAVOSIDE C]: under 5%.
Next, `COc1cc(O)c2c(=O)c(O[C@@H]3O[C@H](COC(=O)C[C@@](C)(O)CC(=O)O)[C@H](O)[C@H](O)[C@H]3O)c(-c3ccc(O)cc3)oc2c1` [OXYTROFLAVOSIDE D]: under 5%.
With `COc1cc(O)c2c(=O)c(O[C@@H]3O[C@H](COC(=O)C[C@@](C)(O)CC(=O)O)[C@H](O)[C@H](O)[C@H]3O)c(-c3ccc(O[C@@H]4O[C@H](CO)[C@@H](O)[C@H](O)[C@H]4O)cc3)oc2c1` [OXYTROFLAVOSIDE E], the inhibition at 50 µM is under 5%.
The figure for `COc1cc(O)c2c(=O)c(O[C@@H]3O[C@H](CO)[C@H](O)[C@H](O)[C@H]3O[C@@H]3O[C@@H](C)[C@H](O)[C@@H](O)[C@H]3O)c(-c3ccc(O)cc3)oc2c1` [OXYTROFLAVOSIDE F] is under 5%; for `COc1cc(O)c2c(=O)c(O[C@@H]3O[C@H](CO[C@@H]4O[C@@H](C)[C@H](O)[C@@H](O)[C@H]4O)[C@H](O)[C@H](O)[C@H]3O[C@@H]3O[C@@H](C)[C@H](O)[C@@H](O)[C@H]3O)c(-c3ccc(O)cc3)oc2c1` [OXYTROFLAVOSIDE G] it is under 5%.
